Experimental data reported in publication PMC3983374 (Journal of Medicinal Chemistry, 2014).

Assays:
[1] = test system: caspase 7; assay: Activation of apoptosis; format: cell-based; conditions: same concentration of 5b and 1
[2] = Rate of reaction of prodrugs with 4 mM GSH; format: in vitro ADME; conditions: for kGSH/kGSH (mean ± SD): rate with GSH alone, normalised to itself
[3] = test system: panel of NSCLC cell lines; assay: Proliferation of panel of NSCLC cell lines; format: cell-based; conditions: Homo sapiens, read-out: IC50 range over panel of NSCLC cell lines
Procedure, shortened: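 Cell lines from ATCC were cultured per the supplier's protocol and tested by MTT assay per the kit protocol. Each concentration was run in six repeats, in at least two independent experiments. IC50 values were obtained by curve fitting.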

[4] = test system: recombinant GSTP1; assay: GSTP1-catalyzed reaction of prodrug with GSH; format: in vitro ADME; conditions: recombinant GSTP1 versus GSH alone
Procedure, shortened: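 Kinetics were run at 37 °C by UV–visible spectrophotometry in 0.1 M phosphate buffer pH 7.4 with 50 μM DTPA and 4 mM GSH, with or without 40 nM GST. Substrate (typically 10 μM) was added after buffer and enzyme reached thermal equilibrium. Absorbance was followed at 302 nm, and the rate came from a first-order exponential fit.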

[5] = test system: H1703 NSCLC cells; assay: Alkaline Comet assay; format: cell-based, human; conditions: H1703, 24 h treatment, 5 μM
[6] = test system: A549 NSCLC cells; assay: Cellular uptake and metabolism by LC/MS; format: in vitro ADME, human; conditions: A549, 10 μM, any time point from 5 min to 1 h
Procedure, shortened: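 A549 cells were plated in 75 cm2 flasks overnight at 37 °C, then exposed to 10 μM test compound for varying times. Cells were lysed by scraping in 10 mM HCl/acetonitrile, 5% sulfosalicylic acid was added, and samples were spun at 12000g for 15 min and filtered. Analysis was by Q-TOF LC/MS in positive ion mode: C18 column, water/acetonitrile/0.1% formic acid gradient, extracted ion chromatograms at [M+H]+, with a lysate spiked with authentic compound as reference.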

[7] = test system: A549 human lung adenocarcinoma xenografts; assay: A549 xenograft tumor growth; format: in vivo, NCr nu/nu athymic mice; conditions: 92 μmol/kg intravenously, 2 times a week for 4 weeks; compared to 1 or saline controls
[8] = Analysis of metabolites in resected tumors; format: in vivo, NCr nu/nu athymic mice; conditions: resected tumors after 92 μmol/kg i.v., 2 times a week for 4 weeks
Procedure, shortened: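 A549 cells, passaged at most four times in RPMI 1640 with 10% FBS, were harvested at 70–80% confluence and implanted s.c. at 5 × 10^6 cells/0.2 mL PBS into NCr nu/nu mice. At about 3 mm × 3 mm, mice were randomised into groups of 12. Test compound was given by tail vein at 92 μmol/kg in 20 μL DMSO, twice weekly for 4 weeks. Tumours were removed at euthanasia right after the last dose and frozen immediately for metabolite analysis.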

[9] = molecular target: PARP-1 enzyme (Homo sapiens, UniProt P09874); assay: PARP-1 enzyme inhibition; format: biochemical; conditions: presence or absence of GSH (4 mM)/GSTP1 (40 nM)
Sequence of PARP-1 enzyme (P09874 whole entry): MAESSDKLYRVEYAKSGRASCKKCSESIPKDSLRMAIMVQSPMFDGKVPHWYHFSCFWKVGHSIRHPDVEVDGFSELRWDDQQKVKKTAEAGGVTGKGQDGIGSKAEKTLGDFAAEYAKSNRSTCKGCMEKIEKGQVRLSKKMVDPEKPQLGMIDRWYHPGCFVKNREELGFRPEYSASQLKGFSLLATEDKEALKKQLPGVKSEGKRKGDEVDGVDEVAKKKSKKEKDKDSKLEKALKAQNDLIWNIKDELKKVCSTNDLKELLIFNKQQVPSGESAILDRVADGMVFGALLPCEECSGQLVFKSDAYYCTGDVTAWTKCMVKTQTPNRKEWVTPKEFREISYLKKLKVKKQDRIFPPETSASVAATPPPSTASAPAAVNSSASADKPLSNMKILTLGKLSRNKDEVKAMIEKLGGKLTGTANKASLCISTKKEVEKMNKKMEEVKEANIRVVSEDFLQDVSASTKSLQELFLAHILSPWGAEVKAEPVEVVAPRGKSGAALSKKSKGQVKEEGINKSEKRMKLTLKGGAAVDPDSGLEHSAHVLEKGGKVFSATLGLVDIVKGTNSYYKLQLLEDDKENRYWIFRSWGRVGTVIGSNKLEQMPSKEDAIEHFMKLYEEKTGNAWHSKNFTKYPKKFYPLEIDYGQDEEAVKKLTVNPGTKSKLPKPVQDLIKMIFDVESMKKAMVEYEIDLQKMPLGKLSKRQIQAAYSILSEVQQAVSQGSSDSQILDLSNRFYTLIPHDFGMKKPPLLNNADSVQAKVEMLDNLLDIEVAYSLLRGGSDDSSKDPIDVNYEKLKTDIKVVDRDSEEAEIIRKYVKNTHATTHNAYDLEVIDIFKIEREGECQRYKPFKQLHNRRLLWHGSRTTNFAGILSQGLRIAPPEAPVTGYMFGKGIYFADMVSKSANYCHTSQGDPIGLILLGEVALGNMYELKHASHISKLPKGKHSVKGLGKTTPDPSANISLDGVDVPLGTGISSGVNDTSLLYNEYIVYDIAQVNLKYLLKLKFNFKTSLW

[10] = test system: A549 lung adenocarcinoma cells; assay: Immunoblot analysis of glutathionylation, stress signaling and apoptosis; format: cell-based, human
Procedure, shortened: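 A549 lysates from cells treated with test compound (1 μM for the apoptosis markers) were immunoblotted for p38, eIF2α phosphorylation, CHOP, BiP, ATF4, p53 Ser15, Puma, and cleaved caspases 8, 3 and 7 and PARP. […] Blots are representative of at least three independent experiments.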

[11] = test system: A549 cells; assay: Colony forming assay; format: cell-based, human; conditions: A549, combination treatment of 14 and 13

With O=C(c1cc(Cc2n[nH]c(=O)c3ccccc23)ccc1F)N1CCN(C(=O)C2CC2)CC1 [Compound 1, olaparib, reference compound] the “apoptotic signal (cleaved caspase 7)” value [1] was “did not trigger apoptosis”.

For CCOC(=O)N1CCN(/[N+]([O-])=N/Oc2ccc([N+](=O)[O-])cc2[N+](=O)[O-])CC1 [Compound 2, O^2-(2,4-dinitrophenyl) 1-[(4-ethoxycarbonyl)piperazin-1-yl]diazen-1-ium-1,2-diolate, reference compound], the “kGSH/kGSH (mean ± SD)” value [2] was 1 ± 0.001.

O=C(c1cccc(Cc2n[nH]c(=O)c3ccccc23)c1)N1CCN(/[N+]([O-])=N/Oc2ccc([N+](=O)[O-])cc2[N+](=O)[O-])CC1 [Compound 5a] gave an IC50 [3] of 3 to 20 µM.

With O=C(c1cc(Cc2n[nH]c(=O)c3ccccc23)ccc1F)N1CCN(/[N+]([O-])=N/Oc2ccc([N+](=O)[O-])cc2[N+](=O)[O-])CC1 [Compound 5b] the “parent compound still present” value ([2]; 4 mM GSH, after 2 half-lives, LC/MS) was 25%, the “kGSH/kGSH (mean ± SD)” value [2] was 1 ± 0.007 and the IC50 [3] was 3 to 20 µM. The “enhancement of reaction with GSH when GSTP1 present” value [4] was “over 10 fold”, the “DNA strand break damage (Comet assay)” value [5] was “significant DNA strand break damage” and the “apoptotic signal (cleaved caspase 7)” value [1] was “strong apoptotic signal”. For the same compound, the “parent compound in cell lysates” value [6] was “not detected”, the “effect on tumor growth” value [7] was “reduced growth of tumors to a lesser extent” and the “parent drug and liberated PARP-1 inhibitor in tumors” value [8] was “detected in some tumors”.

With CNc1ccc(C(=O)Oc2cc(O/N=[N+](\[O-])N(C)C)c([N+](=O)[O-])cc2[N+](=O)[O-])cc1 [Compound 8, PABA/NO, reference compound] the “kGSH/kGSH (mean ± SD)” value [2] was 1 ± 0.003.

For CN(C)/[N+]([O-])=N\Oc1cc(O/N=[N+](\[O-])N2CCN(C(=O)c3cc(Cc4n[nH]c(=O)c5ccccc45)ccc3F)CC2)c([N+](=O)[O-])cc1[N+](=O)[O-] [Compound 13], the “kGSH/kGSH (mean ± SD)” value [2] was 1 ± 0.004, the “PARP-1 enzyme inhibition, activated versus prodrug” value [9] was “Activated compound is a much better PARP-1 inhibitor than the prodrug” and the “time to caspase 8 activation” value ([10]; A549, 1 μM) was no more than 6 h. For the same compound, the “time to detection of glutathione attached to protein” value ([10]; A549, nonreducing immunoblot) was no more than 1 h, the “time to activation of stress kinase p38” value ([10]; A549, phosphorylation persisted for 8 h) was no more than 15 min and the “effect on tumor growth” value [7] was “significant reduction of the tumor growth”. For the same compound, the “parent drug and liberated PARP-1 inhibitor in tumors” value [8] was “detected in some tumors” and the “cytotoxicity in combination with 14” value [11] was “enhanced toxicity”.
